pEC50, pIC50, pKd: −log10 of the molar value. Where two headings read alike, the source gives them in different places.
Legend:
PfPRS [1] = target: T1, PfPRS (Plasmodium falciparum, UniProt Q8I5R7); assay: Aminoacylation activity inhibition assay; format: biochemical
T1 sequence (Q8I5R7 250-746 limits assumed): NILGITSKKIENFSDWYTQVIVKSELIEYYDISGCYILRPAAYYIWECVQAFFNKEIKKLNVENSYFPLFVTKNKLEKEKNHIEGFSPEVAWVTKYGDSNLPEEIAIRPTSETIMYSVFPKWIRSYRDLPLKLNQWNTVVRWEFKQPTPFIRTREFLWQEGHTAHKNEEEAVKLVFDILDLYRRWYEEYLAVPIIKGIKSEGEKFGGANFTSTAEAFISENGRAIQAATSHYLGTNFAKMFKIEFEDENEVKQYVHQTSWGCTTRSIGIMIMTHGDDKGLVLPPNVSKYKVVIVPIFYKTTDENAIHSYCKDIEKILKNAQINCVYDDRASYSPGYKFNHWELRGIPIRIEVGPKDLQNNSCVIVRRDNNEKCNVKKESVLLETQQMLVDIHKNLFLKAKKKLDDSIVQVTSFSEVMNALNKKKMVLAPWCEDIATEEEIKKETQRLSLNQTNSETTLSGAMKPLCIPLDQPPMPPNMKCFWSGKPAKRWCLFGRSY

PfPRS [2] = target: T1, PfPRS; assay: Microscale thermophoresis; format: binding; details: for pKd: Kd-Pf
Summary of the method: (§1)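 Recombinant tag-cleaved PRS (affinity, heparin and gel-filtration purified) labelled on lysines with Red-NHS 2nd-generation dye and held at 100 nM. Kd from MST; two independent replicates.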

HsPRS [3] = target: T2, HsPRS (Homo sapiens, UniProt P07814); format: binding
T2 sequence (P07814 1007-1512 limits assumed): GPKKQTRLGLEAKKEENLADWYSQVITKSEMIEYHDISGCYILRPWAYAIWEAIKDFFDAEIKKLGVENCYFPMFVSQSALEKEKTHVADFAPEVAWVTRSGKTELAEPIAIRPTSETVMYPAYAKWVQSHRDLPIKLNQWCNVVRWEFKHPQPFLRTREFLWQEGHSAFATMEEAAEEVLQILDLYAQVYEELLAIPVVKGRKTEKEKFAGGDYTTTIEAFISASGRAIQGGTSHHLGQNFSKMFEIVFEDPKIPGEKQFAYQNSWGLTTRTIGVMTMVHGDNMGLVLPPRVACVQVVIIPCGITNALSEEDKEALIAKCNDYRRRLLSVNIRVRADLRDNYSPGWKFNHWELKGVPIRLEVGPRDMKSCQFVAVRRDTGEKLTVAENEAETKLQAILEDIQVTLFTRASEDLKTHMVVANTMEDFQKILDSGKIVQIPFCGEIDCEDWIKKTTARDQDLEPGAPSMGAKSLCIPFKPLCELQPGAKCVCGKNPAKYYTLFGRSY

PfPRS [4] = target: T1, PfPRS; format: binding; details: Enzyme:Compound 1:50
HsPRS [5] = target: T2, HsPRS; assay: Microscale thermophoresis; format: binding; details: Kd-Hs
Summary of the method: as §1

HsPRS [6] = target: T2, HsPRS; assay: Aminoacylation activity inhibition assay; format: biochemical
[7] = tested on: Plasmodium falciparum 3D7; assay: Asexual blood stage parasite growth inhibition; format: cell-based; details: 3D7, 48 h, read-out: Pf-EC50 (ABS), Pf 3D7, 48 h
[8] = replicate n = 1, MST, individual replicate 1
[9] = replicate n = 2, MST, individual replicate 2

For O=C(CC1NCCCC1O)Cn1cnc2cc(Br)c(Cl)cc2c1=O (centres unmarked) [HFG, Halofuginone], the pIC50 (PfPRS [1]) was 8.55, the “SI-IC50 (Hs/Pf)” value (PfPRS [1]; IC50 of the human enzyme divided by that of the plasmodium enzyme) was 3.9 and the “SI-Kd (Hs/Pf)” value (PfPRS [2]; Kd-Hs / Kd-Pf) was 0.7. The pKd (PfPRS [2]; [8]) was 7.13, the pKd (PfPRS [2]; [9]) was 7.14 and the “HsPRS ΔTm from Apo Tm” value (HsPRS [3]) was 61.4 (11.6) °C. For the same molecule, the “HsPRS melting temperature (Tm)” value (HsPRS [3]; enzyme + inhibitor only, no substrate, Enzyme:Compound 1:100) was 61.4 (11.6) °C, the “PfPRS melting temperature (Tm)” value (PfPRS [4]; in presence of ATP (2 mM)) was 87.7 °C and the “PfPRS melting temperature (Tm)” value (PfPRS [4]; in presence of L-pro (2 mM)) was 54.7 °C. The “PfPRS melting temperature (Tm)” value (PfPRS [4]; in presence of L-pro + ATP (2 mM)) was 86.6 °C, the pKd (HsPRS [5]; [8]) was 7.37 and the pKd (HsPRS [5]; [9]) was 7.21. It also gave a pIC50 (HsPRS [6]) of 7.96 and a pEC50 [7] of 9.70.

From paper PMC11298890 (iScience, 2024)
